Hits are enriched below; roughly 1.8% of the tested compounds scored in any of these assays.
LEDGF integ inh = blocks HIV-1 LEDGF/p75-dependent DNA integration | TR-FRET IN-LEDGF/p75 DNA integration, Eu/Cy5 | inhibition, % at 3.7 µM | hit rate 0.64% among 370,000;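 active means inhibition above the screen-wide mean plus 3 SD, cut at about 13% in these data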;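 further: signal is the Cy5 over europium emission ratio at 671 and 618 nm; 0% = plate median of compound wells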
MBD2 inh = inhibitors of human MBD2 binding to methylated oligonucleotide; inhibition, % at 4.4 µM; AID 686964; TR-FRET; hit rate 0.31% among 370,000; Q9UBB5; in the data active means inhibition above about 13%
Target sequence (Q9UBB5 whole entry, looked up): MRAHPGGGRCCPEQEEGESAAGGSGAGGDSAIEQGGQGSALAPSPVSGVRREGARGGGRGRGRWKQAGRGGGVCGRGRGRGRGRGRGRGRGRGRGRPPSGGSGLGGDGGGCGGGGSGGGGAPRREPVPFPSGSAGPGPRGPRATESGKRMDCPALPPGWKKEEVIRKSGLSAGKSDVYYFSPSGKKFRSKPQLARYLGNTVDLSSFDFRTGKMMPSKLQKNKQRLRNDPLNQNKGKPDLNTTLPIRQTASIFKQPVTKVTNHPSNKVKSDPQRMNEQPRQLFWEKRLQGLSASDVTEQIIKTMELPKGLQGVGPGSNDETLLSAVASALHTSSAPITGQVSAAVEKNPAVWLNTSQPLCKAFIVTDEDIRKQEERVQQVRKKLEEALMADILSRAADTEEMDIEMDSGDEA
TDP2 absorb = blocks human TDP2 phosphodiesterase activity | O95551 | recombinant TDP2, T5PNP hydrolysis, p-nitrophenol absorbance 415 nm | inhibition, % at 12.8 µM | hit rate 0.34% among 370,000 | AID 720702;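 active means inhibition above the mean of all tested compounds plus 3 SD, set per campaign, cut at about 25% in these data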;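 further: 0% = DMSO with enzyme and 100% = buffer with substrate but no TDP2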
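System – recombinant human TDP2 · Amount – 120 nM TDP2 per well · Buffer or medium – Mg2+-containing Tris-HCl buffer, pH 7.5 · Reagent – T5PNP substrate, 5 mM · Dosing – 12.8 µM single point, 1% DMSO · Incubation – 2 h at 37 °C · Measured by – epi absorbance · Read-out basis – percent inhibition · Benchmarks – high control without enzyme, low control DMSO plus TDP2 · Repeats – singlicate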
CASP6 VEID inh = caspase-6 (human) enzyme inhibition; inhibition, % at 12.5 µM; hit rate 0.53% among 350,000; AID 686996; P55212; purified caspase-6, Z-VEID-R110 cleavage fluorescence;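 active means mean inhibition across replicates at least about 35%, with every replicate also reaching that limit, limit read from the data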;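 further: 0% = median of neutral control wells and 100% = no fluorescence left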
Target sequence (P55212 24-179 limits assumed): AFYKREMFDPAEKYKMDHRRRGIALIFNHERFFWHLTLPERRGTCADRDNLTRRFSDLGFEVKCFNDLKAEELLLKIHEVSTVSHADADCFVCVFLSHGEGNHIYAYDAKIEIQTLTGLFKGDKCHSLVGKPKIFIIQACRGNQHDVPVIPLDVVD
Target sequence (P55212 194-293 limits assumed): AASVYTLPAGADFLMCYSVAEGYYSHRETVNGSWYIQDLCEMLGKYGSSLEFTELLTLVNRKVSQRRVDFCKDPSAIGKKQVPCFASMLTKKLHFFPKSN
UHRF1 MBD2 ctr = human UHRF1 methylated DNA binding inhibitors; AID 687016; inhibition, % at 4.4 µM; hit rate 0.75% among 370,000; Q96T88; UHRF1 binding to methylated oligo, TR-FRET; in the data active means inhibition above about 21%;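 further: UHRF1 SRA domain binding a hemimethylated CpG hairpin DNA probe; 0% = median of test compound wells and 100% = reference inhibitor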
NSD2 HMT inh = inhibitors of human histone methyltransferase NSD2; NSD2 peptide methylation, AlphaScreen, 120 min; inhibition, % at 12.5 µM; hit rate 0.54% among 310,000; O96028; in the data active means inhibition above about 50%
* = called active by the depositor; · = no result given.

SMILES | LEDGF integ inh | MBD2 inh | TDP2 absorb | CASP6 VEID inh | UHRF1 MBD2 ctr | NSD2 HMT inh
CC(OC(=O)c1n[nH]c2ccccc12)C(=O)NC1CCCCC1C (stereo not drawn) | -4 | 5 | 4 | -4 | -1 | -5
COC(=O)c1ccc(OC(=O)CS(=O)c2ccccc2[N+](=O)[O-])cc1 (stereo not drawn) | 0 | -3 | -3 | · | 62* | -4
C[C@@H]1CN([C@@H](C)CO)C(=O)c2cc(-c3cccc(F)c3)cnc2O[C@H]1CN(C)C(=O)C1CCCCC1 | · | · | · | -1 | · | ·
O=C(NC1CCCC1)N1CCCCN2[C@@H](CO)[C@@H](c3ccc(-c4ccccc4)cc3)[C@@H]2C1 | · | · | · | 0 | · | ·
O=C(CSc1ccccn1)Nc1nc2ccccc2s1 | -1 | 1 | 10 | · | -2 | 27
CC(C)NC(=O)N(C)C[C@H]1Oc2ccc(NS(C)(=O)=O)cc2CC(=O)N([C@H](C)CO)C[C@@H]1C | · | · | · | -3 | · | ·
COC(=O)c1ccc(-c2ccc(/C=N/NC(=O)Cc3nnc(N)s3)o2)cc1 | -5 | -1 | -10 | 1 | 32* | 2
CCCNC(=O)c1cc2c(c(-c3cccc(-c4cc5ccccc5o4)c3)n1)[C@@H](CCO)N(C(=O)NC(C)C)C2 | -4 | -5 | -9 | 1 | 28* | ·
O=C(NCCCc1ccccc1)[C@@H]1Cc2ccccc2CN1 | 0 | 1 | -4 | 0 | 0 | 0
CCCNC(=O)N1[C@H](C#N)[C@@H](c2ccccc2-c2ccccc2F)[C@@H]1CO | · | · | · | -3 | · | ·
Cc1cc(NC(=O)CSCc2ccc([N+](=O)[O-])cc2)no1 | 2 | -5 | 12 | 0 | -1 | 143*
COc1ccc(CNC(=O)N[C@@H](CC(C)C)C(=O)O)cc1OC | -3 | 11 | 9 | 2 | 26* | 1
COc1ccc(NC(=O)c2cccc(S(=O)(=O)N3CCN(c4ccccc4)CC3)c2)c(OC)c1 | -1 | 5 | 4 | -3 | 22* | -2
CCOC(=O)CNC(=O)CN1C(=O)CCS(=O)(=O)c2ccccc21 | 0 | -1 | 1 | · | 0 | -1
C[C@H]1CN([C@@H](C)CO)C(=O)c2cc(NC(=O)Cc3ccccc3)ccc2O[C@@H]1CN(C)CC1CCCCC1 | · | · | · | 0 | · | ·
C[C@@H]1CCCCO[C@H](CN(C)C(=O)C2CCCCC2)[C@H](C)CN([C@@H](C)CO)C(=O)c2cc(N(C)C)ccc2O1 | · | · | · | 8 | · | ·
Cc1ccc(C)c(S(=O)(=O)N2CCN(C(C)C(=O)Nc3ccccc3-c3ccccc3)CC2)c1 (stereo not drawn) | -3 | 6 | -9 | 35* | 1 | ·
CN(Cc1ccco1)S(=O)(=O)c1cc(F)ccc1CN1C(=O)c2cccnc2C1=O | -1 | 9 | 19 | -2 | 24* | 1
CN1CCN(C(=S)C(=O)Nc2ccccc2)CC1 | -1 | 5 | 23 | -1 | 22* | -2
COc1ccc(-n2c(NNC(C)=O)nc3sc4c(c3c2=O)CCCC4)cc1 | 2 | 4 | 0 | 69* | -2 | -2
O=C(O)c1cn(-c2ccccc2)nc1-c1ccncc1 | 4 | 7 | -2 | · | 5 | -1
CCOC(=O)c1oc2ccccc2c1NC(=O)C(C)(C)C | -2 | 6 | -3 | 1 | 52* | -5
CCOC(=O)c1c(NC(=O)C2c3ccccc3Oc3ccccc32)sc(C(N)=O)c1C | 0 | 5 | 2 | · | 22* | -1
Cn1c(C(=O)N2CCCC(Nc3ccc(F)cc3)C2)cc2ccccc21 (stereo not drawn) | 1 | -2 | 8 | 41* | -2 | 6
CC(NCC1COc2ccccc2O1)C(=O)NCc1ccccc1 (stereo not drawn) | 1 | 9 | -2 | -1 | 25* | 15
SMILES | LEDGF integ inh | MBD2 inh | TDP2 absorb | CASP6 VEID inh | UHRF1 MBD2 ctr | NSD2 HMT inh
O=C(O)c1ccc(CNCc2cccc(OCc3ccc(F)cc3)c2)cc1 | -4 | 0 | 1 | 1 | 2 | -1
CN1c2ccsc2/C(=N/Nc2ccccc2)CS1(=O)=O | -1 | 7 | 3 | 2 | 24* | -4
CC(C)CCN(CCC(C)C)C(CO)(CO)CO | -6 | 11 | 2 | 0 | 22* | 1
CCCCNC(=O)C1c2ccccc2OCC(=O)N1C1CC1 (stereo not drawn) | 4 | 3 | 6 | -3 | 21* | ·
COc1ccc2c3c(n(C)c2c1)[C@H](CO)N(C(=O)c1cccc(F)c1)CC31CN(CC2CC2)C1 | · | · | · | -2 | · | ·
CN(C)CC#Cc1ccc([C@H]2[C@H](CO)N3CCCCN(C(=O)C4CCCC4)C[C@@H]23)cc1 | · | · | · | 1 | · | ·
O=C(COC(=O)c1ccc([N+](=O)[O-])o1)NCCCc1ccccc1 | 6 | 0 | -3 | 49* | -7 | 0
COc1ccc(C(C)NC(=O)c2ccccc2Br)cc1OC (stereo not drawn) | -2 | -3 | 2 | -2 | -1 | -4
CC1OC(CC(=O)O)CC2=C1C(=O)c1c(O)cccc1C2=O (stereo not drawn) | 40* | -8 | 34* | 93* | 18 | 95*
CCOC(=O)c1ccccc1OC(=O)CS(=O)c1ccccc1[N+](=O)[O-] (stereo not drawn) | -1 | -2 | 0 | 0 | 3 | 3
Cc1ccc(S(=O)(=O)Nc2ccc3c(c2)C(=O)N([C@H](C)CO)C[C@H](C)[C@H](CN(C)S(=O)(=O)c2ccc(C)cc2)OCCCC[C@H](C)O3)cc1 | · | · | · | 0 | · | ·
COc1cc(O)c(C(CCN2CCN(c3ccccc3)CC2)c2ccc(N(C)C)cc2)c(OC)c1 (stereo not drawn) | 3 | 8 | 12 | 0 | 22* | ·
COc1cc2c(cc1OC)C(C)N(C(=O)C1=NN(c3cccc(C)c3)C(=O)CC1)CC2 (stereo not drawn) | 0 | 10 | 10 | 0 | 22* | 6
Cc1cc(C)cc(N2C(=O)CS(=O)(=O)C2c2cccc([N+](=O)[O-])c2)c1 (stereo not drawn) | · | · | · | 3 | · | ·
C[C@@H]1CN([C@H](C)CO)S(=O)(=O)c2ccc(-c3ccc(C#N)cc3)cc2O[C@H]1CN(C)C(=O)CN(C)C | · | · | · | -2 | · | ·
CCCC#Cc1cnc2c(c1)C(=O)N([C@@H](C)CO)C[C@@H](C)[C@H](CN(C)C(=O)c1cnccn1)O2 | · | · | · | 7 | · | ·
CCNC(=O)C[C@H]1CC[C@H]2[C@H](COc3ccc(NC(=O)Nc4cccc(F)c4)cc3C(=O)N2C)O1 | · | · | · | 1 | · | ·
Cc1cccc(C(=O)Nc2cccc3cccnc23)c1 | 5 | -2 | -1 | -1 | 1 | -4
O=S1(=O)CC(N2CCN(Cc3ccccc3F)CC2)CN1Cc1cn(Cc2ccc(C(F)(F)F)cc2)nn1 (stereo not drawn) | 8 | 4 | -8 | -1 | 21* | ·
O=C(NCC(c1ccco1)N1CCc2ccccc21)c1ccc([N+](=O)[O-])cc1 (stereo not drawn) | -2 | -4 | 3 | 72* | 0 | -1
Cc1cc(C(=O)OCC(=O)Nc2cccc(S(N)(=O)=O)c2)c2ccccc2n1 | 2 | -2 | 9 | 1 | 23* | -1
CN1[C@@H]2c3ccc(-c4ccc(F)cc4)c(=O)n3C[C@H]1[C@H](CO)[C@H]2C(=O)N1CCCCC1 | · | · | · | 3 | · | ·
CCCCOc1ccc(N=Cc2ccc[nH]2)cc1 | -5 | 4 | -4 | 1 | 1 | 5
O=C(Cc1cccs1)N(c1ccc(F)cc1)C1(C(=O)NC2CCCCC2)CCCC1 | 0 | 4 | 4 | 1 | 27* | -2

Source: PubChem BioAssay
